Active and inactive are the calls of the source. No cut-off for these calls is given here.
Experiments:
[1] = test system: Salmonella enterica subsp. enterica serovar Paratyphi B; experiment: Antibacterial activity against Salmonella paratyphi B CICC 21495 assessed as bacterial growth inhibition incubated for 18 to 24 hrs by microtiter broth dilution method; assay type: functional; settings: time 18-24 hrs
Method in brief: (§1)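 Log-phase bacteria grown at 37 °C in MHB, diluted to 10^5 CFU/mL, mixed 1:1 with serial peptide dilutions (peptide diluted in 0.01% acetic acid, 0.2% BSA); 37 °C for 18-24 h. MIC read by OD492 as lowest concentration giving no growth; mean of 3-5 independent experiments.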

Escherichia coli [2] = experiment: Antibacterial activity against Escherichia coli O157:H7 CICC 21530 assessed as bacterial growth inhibition incubated for 18 to 24 hrs in presence of 6 mM NH4Cl by microtiter broth dilution method (reference value: 0.85 to > 71.5 uM); assay type: functional; settings: time 18-24 hrs
Salmonella enteritidis = experiment: Antibacterial activity against Salmonella enteritidis CICC 21527 assessed as bacterial growth inhibition incubated for 18 to 24 hrs by microtiter broth dilution method; assay type: functional, Salmonella enterica subsp. enterica serovar Enteritidis; settings: Salmonella enterica, time 18-24 hrs
Method in brief: (§2)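 Log-phase cells (grown overnight at 37 °C, subcultured in MHB) diluted to 10^5 CFU/mL in MHB and mixed 1:1 with serial peptide dilutions prepared in 0.01% acetic acid/0.2% BSA. Incubated 37 °C for 18-24 h. MIC is the lowest concentration giving no growth by OD492. Reported as the average of 3-5 independent experiments.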

Listeria monocytogenes [3] = experiment: Antibacterial activity against Listeria monocytogenes CICC 21633 assessed as bacterial growth inhibition incubated for 18 to 24 hrs by microtiter broth dilution method; assay type: functional; settings: time 18-24 hrs; method in brief: as §2
Escherichia coli [4] = experiment: Antibacterial activity against Escherichia coli O157:H7 CICC 21530 assessed as bacterial growth inhibition incubated for 18 to 24 hrs in presence of 1 mM MgCl2 by microtiter broth dilution method (reference value: 0.85 to > 71.5 uM); assay type: functional; settings: time 18-24 hrs
Staphylococcus aureus [5] = experiment: Antibacterial activity against Staphylococcus aureus ATCC 29213 assessed as bacterial growth inhibition incubated for 18 to 24 hrs by microtiter broth dilution method; assay type: functional; settings: time 18-24 hrs; method in brief: as §2
Salmonella paratyphi = experiment: Antibacterial activity against Salmonella paratyphi A CICC 20501 assessed as bacterial growth inhibition incubated for 18 to 24 hrs by microtiter broth dilution method; assay type: functional, Salmonella enterica subsp. enterica serovar Paratyphi A; settings: Salmonella enterica, time 18-24 hrs; method in brief: as §1
Staphylococcus aureus [6] = experiment: Antibacterial activity against Staphylococcus aureus ATCC 29213 assessed as bacterial growth inhibition incubated for 18 to 24 hrs in presence of 2 mM CaCl2 by microtiter broth dilution method (reference value: 0.43 to > 71.5 uM); assay type: functional; settings: time 18-24 hrs
Vibrio parahaemolyticus = experiment: Antibacterial activity against Vibrio parahaemolyticus CICC 21617 assessed as bacterial growth inhibition incubated for 18 to 24 hrs by broth dilution method; assay type: functional; settings: time 18-24 hrs; method in brief: as §2
Escherichia coli [7] = experiment: Bactericidal activity against Escherichia coli O157:H7 CICC 21530 assessed as bacterial killing at 1 times MIC by time kill assay; assay type: functional, organism-based; settings: time 1085.0 min, TDE = time-dependent effect
Salmonella enterica = experiment: Antibacterial activity against Salmonella choleraesuis ATCC 13312 assessed as bacterial growth inhibition incubated for 18 to 24 hrs by broth dilution method; assay type: functional; settings: time 18-24 hrs; method in brief: as §1
Staphylococcus aureus [8] = experiment: Antibacterial activity against Staphylococcus aureus ATCC 29213 assessed as bacterial growth inhibition incubated for 18 to 24 hrs in presence of 150 mM NaCl by microtiter broth dilution method (reference value: 0.43 to > 71.5 uM); assay type: functional; settings: time 18-24 hrs
Cell membrane [9] = experiment: Induction of cell membrane depolarization in Escherichia coli O157:H7 CICC 21530 assessed as increase in fluorescence intensity at 0.5 to 2 times MIC preincubated for 90 mins followed by KCl addition and measured after 15 to 30 mins by DiSC3-5 staining based fluorescence spectroscopic technique; assay type: subcellular; settings: time 105-120 min
Escherichia coli [10] = experiment: Antibacterial activity against Escherichia coli O157:H7 CICC 21530 assessed as bacterial growth inhibition incubated for 18 to 24 hrs in presence of 2 mM CaCl2 by microtiter broth dilution method (reference value: 0.85 to > 71.5 uM); assay type: functional; settings: time 18-24 hrs
Cell membrane [11] = experiment: Induction of cell membrane disruption in Escherichia coli O157:H7 CICC 21530 assessed as propidium iodide-positive cells at 0.5 times MIC measured after 30 mins by flow cytometry analysis (reference value: 5.7 %); assay type: subcellular
Shigella flexneri = experiment: Antibacterial activity against Shigella flexneri CMCC 51571 assessed as bacterial growth inhibition incubated for 18 to 24 hrs by microtiter broth dilution method; assay type: functional; settings: time 18-24 hrs; method in brief: as §2
HepG2 [12] = experiment: Induction of cell cycle arrest in human HepG2 cells assessed as accumulation at sub-G1 phase at 64 uM incubated for 24 hrs by annexin-V/FITC staining-based FACS flow cytometry analysis (reference value: 0.07%); assay type: functional
[13] = Therapeutic index, ratio of MHC10 for human RBC to geometric mean of peptide MIC for Escherichia coli O157:H7 CICC 21530; assay type: toxicity; settings: human red blood cells (RBC), pooled result: one value given for 11 cell lines, strains, targets or settings, read-out: TI
Method in brief: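 Therapeutic index = MHC (peptide concentration giving 10% hemolysis of human RBCs, 1 h, 37 °C, A540) divided by geometric mean of MICs from broth microdilution (10^5 CFU/mL in MHB, 37 °C, 18-24 h, OD492).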

Staphylococcus aureus [14] = experiment: Antibacterial activity against methicillin resistant Staphylococcus aureus ATCC 43300 assessed as bacterial growth inhibition incubated for 18 to 24 hrs by microtiter broth dilution method; assay type: functional; settings: time 18-24 hrs; method in brief: as §1
Salmonella typhimurium = experiment: Antibacterial activity against Salmonella typhimurium CMCC 51005 assessed as bacterial growth inhibition incubated for 18 to 24 hrs by microtiter broth dilution method; assay type: functional, Salmonella enterica subsp. enterica serovar Typhimurium; settings: Salmonella enterica, time 18-24 hrs; method in brief: as §2
Escherichia coli [15] = experiment: Antibacterial activity against Escherichia coli O157:H7 CICC 21530 assessed as bacterial growth inhibition incubated for 18 to 24 hrs by microtiter broth dilution method; assay type: functional; settings: time 18-24 hrs; method in brief: as §1
Candida albicans = experiment: Antifungal activity against Candida albicans ATCC 10231 assessed as fungal growth inhibition incubated for 18 to 24 hrs by microtiter broth dilution method; assay type: functional; settings: time 18-24 hrs; method in brief: as §2
Escherichia coli [16] = experiment: Antibacterial activity against Escherichia coli O157:H7 CICC 21530 assessed as bacterial growth inhibition incubated for 18 to 24 hrs in presence of 150 mM NaCl by microtiter broth dilution method (reference value: 0.85 to > 71.5 uM); assay type: functional; settings: time 18-24 hrs
Micrococcus luteus = experiment: Antibacterial activity against Micrococcus luteus CMCC 28001 assessed as bacterial growth inhibition incubated for 18 to 24 hrs by microtiter broth dilution method; assay type: functional; settings: time 18-24 hrs; method in brief: as §2
HepG2 [17] = experiment: Induction of cell cycle arrest in human HepG2 cells assessed as accumulation at Go/G1 phase at 32 uM incubated for 24 hrs by annexin-V/FITC staining-based FACS flow cytometry analysis (reference value: 54.61 %); assay type: functional
Escherichia coli [18] = experiment: Induction of morphological changes in Escherichia coli O157:H7 CICC 21530 assessed as membrane blebbing at 1 times MIC after 60 mins by SEM analysis; assay type: functional, organism-based
Listeria monocytogenes [19] = experiment: Antibacterial activity against Listeria monocytogenes CICC 21662 assessed as bacterial growth inhibition incubated for 18 to 24 hrs by microtiter broth dilution method; assay type: functional; settings: time 18-24 hrs; method in brief: as §2
Bacillus cereus = experiment: Antibacterial activity against Bacillus cereus CMCC 63301 assessed as bacterial growth inhibition incubated for 18 to 24 hrs by microtiter broth dilution method; assay type: functional; settings: time 18-24 hrs; method in brief: as §2

Substance	MIC [1]	MIC (Escherichia coli [2])	MIC (Salmonella enteritidis)	MIC (Listeria monocytogenes [3])	MIC (Escherichia coli [4])	MIC (Staphylococcus aureus [5])	MIC (Salmonella paratyphi)	MIC (Staphylococcus aureus [6])	MIC (Vibrio parahaemolyticus)	Activity (Escherichia coli [7])	MIC (Salmonella enterica)	MIC (Staphylococcus aureus [8])	Activity (Cell membrane [9])	MIC (Escherichia coli [10])	Activity (Cell membrane [11])	MIC (Shigella flexneri)	Activity (HepG2 [12])	selectivity ratio [13]	MIC (Staphylococcus aureus [14])	MIC (Salmonella typhimurium)	other results
H-WGEAFSAGVHRLANGGNG-NH2	> 71.2 µM	> 71.2 µM	> 71.2 µM	> 71.2 µM	> 71.2 µM	> 71.2 µM	> 71.2 µM	> 71.2 µM	> 71.2 µM	Tde	> 71.2 µM	> 71.2 µM	Active	> 71.2 µM	14.3%	> 71.2 µM	2.26%	1	> 71.2 µM	> 71.2 µM	MIC (Escherichia coli [15]): > 71.2 µM; MIC (Candida albicans): > 71.2 µM; MIC (Escherichia coli [16]): > 71.2 µM; MIC (Micrococcus luteus): > 71.2 µM; Activity (HepG2 [17]): 52.45%; Activity (Escherichia coli [18]): Active; MIC (Listeria monocytogenes [19]): > 71.2 µM; MIC (Bacillus cereus): > 71.2 µM
H-WLRAFRRLVRRLARGLRR-NH2	0.85 µM	0.85 µM	6.81 µM	0.21 µM	0.85 µM	0.43 µM	0.43 µM	0.43 µM	1.7 µM	Tde	1.7 µM	1.7 µM	Active	3.4 µM	78.9%	0.43 µM	77.66%	20.5	0.85 µM	6.81 µM	MIC (Escherichia coli [15]): 0.85 µM; MIC (Candida albicans): 3.4 µM; MIC (Escherichia coli [16]): 3.4 µM; MIC (Micrococcus luteus): 0.43 µM; Activity (HepG2 [17]): 21.35%; Activity (Escherichia coli [18]): Active; MIC (Listeria monocytogenes [19]): 0.21 µM; MIC (Bacillus cereus): 0.85 µM
